According to publication PMC8246884 (Journal of Medical Virology, 2020):

Columns and labels:
[1] = Plasma pharmacokinetics on Day 14; type: in vivo, human; details: Day 14, coadministered with CDI‐31244
Method in brief: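 Treatment-naïve adults with chronic genotype 1 HCV and no cirrhosis took oral drugs once daily for 2 weeks: a nucleotide/NS5A inhibitor combination tablet (400 mg/100 mg) plus a non-nucleoside inhibitor, 400 mg as capsules. Plasma was sampled before the first dose on Day 1 and at 0, 1, 2, 4, 6, 8, 12 and 24 h after the Day 14 dose. Validated LC-MS/MS; per-patient non-compartmental Cmax, Cmin, tmax, AUC0–24; descriptive statistics.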

HCV = details: cited from earlier work

Exposure [1] | SMILES | HCV RNA viral load reduction (HCV) [log10]
consistent with reported values | C[C@@]1(F)[C@H](O)[C@@H](CO)O[C@H]1n1ccc(=O)[nH]c1=O [GS‐331007] | –
consistent with reported values | CC(C)OC(=O)[C@H](C)N[P@](=O)(OC[C@H]1O[C@@H](n2ccc(=O)[nH]c2=O)[C@](C)(F)[C@@H]1O)Oc1ccccc1 [sofosbuvir] | –
– | COc1c(-c2ccc3cc(NS(C)(=O)=O)ccc3c2)cc(-n2ccc(=O)[nH]c2=O)cc1C(C)(C)C [dasabuvir] | 0.95
consistent with reported values | COC[C@H]1C[C@@H](c2ncc(-c3ccc4c(c3)COc3cc5c(ccc6nc([C@@H]7CC[C@H](C)N7C(=O)[C@@H](NC(=O)OC)C(C)C)[nH]c65)cc3-4)[nH]2)N(C(=O)[C@H](NC(=O)OC)c2ccccc2)C1 [velpatasvir] | –
